This note sets out measurements from ChEMBL document CHEMBL5512625, “Design, synthesis, and biological evaluation of first-in-class indomethacin-based PROTACs degrading SARS-CoV-2 main protease and with broad-spectrum antiviral activity” (Eur J Med Chem, 2024).

What all share (type): cell-based
Assay [1] has as its target T1, von Hippel-Lindau disease tumor suppressor-SARS-Cov-2 polyprotein (Severe acute respiratory syndrome coronavirus 2) (UniProt P40337+P0DTD1). The assay is described as follows: (§1) PROTAC activity at human VHL/FLAG-nsp4-tagged SARS CoV-2 MPro overexpressed in HEK293T cells assessed as protein degradation pretreated for 2 hrs followed by viral protein transfection measured after 24 hrs by Western blot analysis. Conditions: time 26.0 hrs. The gist of the method:
(§2)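 293T cells pretreated 2 h with compound (1–25 µM) or 0.1% DMSO, then transfected with FLAG-nsp4-Mpro plasmid and kept 24 h with compound. Western blot for Mpro with β-actin loading control. Densitometry from 2–3 independent experiments; DC50 by nonlinear regression, plus % degradation at the top concentration.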

The target in assay [2] is Replicase polyprotein 1ab (Severe acute respiratory syndrome coronavirus 2) (UniProt P0DTD1). Put plainly: Effect on catalytic activity of FLAG-nsp4-tagged SARS CoV-2 MPro overexpressed in HEK293T cells pretreated for 2 hrs followed by viral protein transfection measured after 24 hrs by Western blot analysis. Conditions: time 26.0 hrs. In short, it runs like this:
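293T cells pretreated 2 h, then transfected with FLAG-nsp4-Mpro plasmid and kept 24 h with compound. Western blot with anti-Mpro antibody reads cleavage: release of ~34 kDa mature Mpro versus the uncleaved upper band.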
A general note: In western blotting, separated proteins are transferred to a membrane and probed.

Assay [3] has the same target. Put plainly: Effect on catalytic activity of FLAG-nsp4-tagged SARS CoV-2 MPro overexpressed in HEK293T cells by FRET assay.
The target of assay [4] is T1, von Hippel-Lindau disease tumor suppressor-SARS-Cov-2 polyprotein (Severe acute respiratory syndrome coronavirus 2). Put plainly: PROTAC activity at human VHL/FLAG-nsp4-tagged SARS CoV-2 MPro overexpressed in HEK293T cells assessed as protein degradation at 25 uM pretreated for 2 hrs followed by viral protein transfection measured after 24 hrs by Western blot analysis. To be noted: time 26.0 hrs. The gist of the method: as §2

For assay [5], the target named is von Hippel-Lindau disease tumor suppressor-SARS-Cov-2 polyprotein (Severe acute respiratory syndrome coronavirus 2, UniProt P40337+P0DTD1). The assay is described as §1. In short, it runs like this: as §2
Sequence of von Hippel-Lindau disease tumor suppressor-SARS-Cov-2 polyprotein (P40337 whole entry, other chains not shown): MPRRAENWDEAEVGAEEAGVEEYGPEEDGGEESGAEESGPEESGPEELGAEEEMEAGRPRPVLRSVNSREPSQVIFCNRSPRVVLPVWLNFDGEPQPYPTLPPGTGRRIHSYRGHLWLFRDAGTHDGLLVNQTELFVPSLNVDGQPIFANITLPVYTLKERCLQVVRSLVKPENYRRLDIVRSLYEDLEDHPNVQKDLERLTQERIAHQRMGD
Assay [6] has as its target T1, von Hippel-Lindau disease tumor suppressor-SARS-Cov-2 polyprotein (Severe acute respiratory syndrome coronavirus 2). The assay is described as follows: PROTAC activity at human VHL/FLAG-nsp4-tagged SARS CoV-2 MPro overexpressed in HEK293T cells assessed as protein degradation at 25 uM pretreated for 2 hrs followed by viral protein transfection measured after 24 hrs by Western blot analysis relative to control. To be noted: time 26.0 hrs. In short, it runs like this: as §2

For assay [7] the target is unchanged. The assay is described as follows: PROTAC activity at human VHL/FLAG-nsp4-tagged SARS CoV-2 MPro overexpressed in HEK293T cells assessed as protein degradation at 25 uM pretreated for 2 hrs followed by viral protein transfection measured after 24 hrs in presence of VH298 by Western blot analysis. To be noted: time 26.0 hrs. In short, it runs like this: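 293T cells pretreated with compound at 25 µM, with or without 50 µM VHL inhibitor VH298. Cells then transfected to express FLAG-nsp4-Mpro and collected 24 h post-transfection. Mpro detected by Western blot, β-actin as loading control.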

Active and inactive are the calls of the source. The calls are words filed in the database; no cut-off is given here.

T1 sequence (P40337 whole entry, looked up, other chains not shown): as the sequence (P40337 whole entry, other chains not shown) above

On to `COc1ccc2c(c1)c(CC(=O)NCCCCCCC(=O)N[C@H](C(=O)N1C[C@H](O)C[C@H]1C(=O)N[C@@H](C)c1ccc(-c3scnc3C)cc1)C(C)(C)C)c(C)n2C(=O)c1ccc(Cl)cc1`, for which the Activity result in assay [1] is “Dose-Dependent Effect”. Further, the outcome in assay [2] and in assay [3] was inactive.
On to `COc1ccc2c(c1)c(CC(=O)NCCN1CCN(C(=O)CCC(=O)N[C@H](C(=O)N3C[C@@H](O)C[C@H]3C(=O)N[C@@H](C)c3ccc(-c4scnc4C)cc3)C(C)(C)C)CC1)c(C)n2C(=O)c1ccc(Cl)cc1`, for which the result in assay [4] was inactive.
Take `COc1ccc2c(c1)c(CC(=O)NCCN1CCN(C(=O)CCC(=O)N[C@H](C(=O)N3C[C@H](O)C[C@H]3C(=O)N[C@@H](C)c3ccc(-c4scnc4C)cc3)C(C)(C)C)CC1)c(C)n2C(=O)c1ccc(Cl)cc1`: the DC50 (usually the concentration giving 50% degradation) in assay [5] came to 18.1 µM. Moreover, the result in assay [2], in assay [3] and in assay [7] was inactive. Also, the Activity in assay [6] turned out to be 67%.
Turning to `COc1ccc2c(c1)c(CC(=O)N1CCN(CC(=O)N[C@H](C(=O)N3C[C@H](O)C[C@H]3C(=O)N[C@@H](C)c3ccc(-c4scnc4C)cc3)C(C)(C)C)CC1)c(C)n2C(=O)c1ccc(Cl)cc1`, the 50% degradation concentration (DC50) in assay [5] is 7.3 µM. For the same compound, the outcome in assay [2], in assay [3] and in assay [7] was inactive. In addition, the Activity in assay [6] was 72%.
